According to ChEMBL document CHEMBL4130607, “Sodium-Periodate-Mediated Harringtonine Derivatives and Their Antiproliferative Activity against HL-60 Acute Leukemia Cells” (J Nat Prod, 2018):
Blank lines part the entries; values can stand above or below the molecule they belong to.

Tests used:
HL-60 = experiment: Antiproliferative activity against human HL60 cells after 62 hrs by MTS assay; assay type: functional, cell-based; conditions: HL-60, 62 h
Outline: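 HL-60 cells kept in RPMI-1640 with 10% heat-inactivated FBS, penicillin/streptomycin, 37 °C, 5% CO2. Seeded at 2.0 × 10^4 cells/mL with increasing compound concentrations for 62 h. MTS reagent added, formazan absorbance read at 492/620 nm after 2 h. IC50 from linear regression of viability against log concentration. Mean ± SD of triplicate tests.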

[1] = Drug uptake in human HL60 cells at 1 uM after 3 hrs by indirect competitive ELISA; assay type: ADME, cell-based; conditions: hl-60, 3 h
Outline: (§1)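 HL-60 cells at 5.0 × 10^5 cells/mL were preincubated 1 h, then exposed to compound (final 1, 10 or 100 μM) for 3 h. Cells were washed three times in PBS and lysed in RIPA buffer on ice for 20 min. Cleared supernatant was run in icELISA: HT–HSA coated plate, competition with mAb 1D2, HRP anti-mouse IgG, ABTS, A405. Result given as ng per 5 × 10^6 cells and uptake rate %.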

[2] = Drug uptake in human HL60 cells at 10 uM after 3 hrs by indirect competitive ELISA; assay type: ADME, cell-based; conditions: hl-60, 3 h; outline: as §1
[3] = Drug uptake in human HL60 cells at 100 uM after 3 hrs by indirect competitive ELISA; assay type: ADME, cell-based; conditions: hl-60, 3 h; outline: as §1

IC50 (HL-60): > 100 µM
SMILES: COC1=C[C@]23CCC(=O)N2CCc2cc4c(cc2[C@@H]3[C@@H]1OC(=O)[C@@](O)(CCC(C)(C)O)CC(=O)O)OCO4

IC50 (HL-60): > 100 µM
SMILES: COC(=O)C[C@](O)(CCC(C)(C)O)C(=O)O[C@@H]1C(OC)=C[C@]23CCCN2C(=O)c2cc4c(cc2[C@H]13)OCO4

IC50 (HL-60): > 100 µM
SMILES: COC1=C[C@]23CCCN2CCc2cc4c(cc2[C@@H]3[C@@H]1OC(=O)[C@@](O)(CCC(C)(C)O)CC(=O)O)OCO4

IC50 (HL-60): > 100 µM
Drug uptake [1]: 0.09%
Drug uptake [2]: 0.02%
Drug uptake [3]: 0.02%
SMILES: COC(=O)C[C@](O)(CCC(C)(C)O)C(=O)O[C@@H]1C(OC)=C[C@]23CCC(=O)N2CCc2cc4c(cc2[C@H]13)OCO4

The remaining lines, values behind:

SMILES: COC(=O)C[C@](O)(CCCC(C)(C)O)C(=O)O[C@@H]1C(OC)=C[C@]23CCCN2CCc2cc4c(cc2[C@H]13)OCO4 [OMACETAXINE MEPESUCCINATE]
IC50 (HL-60): 0.022 µM

SMILES: COC(=O)C[C@](O)(CCC(C)(C)O)C(=O)O[C@@H]1C(OC)=C[C@]23CCCN2CCc2cc4c(cc2[C@H]13)OCO4 [HARRINGTONINE]
IC50 (HL-60): 0.047 µM
Drug uptake [1]: 3.34%
Drug uptake [2]: 0.61%
Drug uptake [3]: 0.35%

SMILES: COC1=C[C@]23CCCN2CCc2cc4c(cc2[C@@H]3[C@@H]1O)OCO4 [CEPHALOTAXINE]
IC50 (HL-60): 61.2 µM

SMILES: COC1=C[C@]23CCCN2C(=O)c2cc4c(cc2[C@@H]3[C@@H]1OC(=O)[C@@](O)(CCC(C)(C)O)CC(=O)O)OCO4
IC50 (HL-60): > 100 µM
